# Assay outcomes (PubChem)
# DAGLB inh: diacylglycerol lipase beta (human) inhibition | Q8NCG7 | HEK293T DAGLB membrane lysate, EnzChek fluorogenic substrate | inhibition, % at 5.17 µM | 0.059% of 340,000 active | AID 504411; in the data active = inhibition above about 34%;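 note: 0% = enzyme with vehicle and 100% = wells lacking enzyme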
# Target sequence (Q8NCG7 whole entry, looked up): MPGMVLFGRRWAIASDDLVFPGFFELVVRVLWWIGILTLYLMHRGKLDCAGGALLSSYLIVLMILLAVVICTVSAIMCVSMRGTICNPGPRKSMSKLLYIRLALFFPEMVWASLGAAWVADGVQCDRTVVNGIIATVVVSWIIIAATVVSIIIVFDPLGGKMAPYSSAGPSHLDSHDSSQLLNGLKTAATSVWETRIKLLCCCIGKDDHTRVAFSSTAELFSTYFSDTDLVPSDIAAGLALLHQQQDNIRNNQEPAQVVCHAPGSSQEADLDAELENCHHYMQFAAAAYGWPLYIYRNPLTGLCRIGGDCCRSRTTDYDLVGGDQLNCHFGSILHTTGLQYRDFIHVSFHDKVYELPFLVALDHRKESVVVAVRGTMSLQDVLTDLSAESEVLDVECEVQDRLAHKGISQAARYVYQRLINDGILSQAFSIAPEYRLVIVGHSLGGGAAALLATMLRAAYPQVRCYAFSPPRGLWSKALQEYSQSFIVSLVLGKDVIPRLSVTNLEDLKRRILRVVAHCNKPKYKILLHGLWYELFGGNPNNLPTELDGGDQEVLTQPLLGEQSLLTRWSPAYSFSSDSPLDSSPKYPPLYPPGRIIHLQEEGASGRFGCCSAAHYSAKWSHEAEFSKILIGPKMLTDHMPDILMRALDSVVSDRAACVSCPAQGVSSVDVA
# DNA FID counter: displaces DNA intercalator in HCV helicase counter-screen. DNA fluorescent intercalator displacement, fluorescence. inhibition, % at 7.9 µM. 0.17% of 290,000 active; in the data active = inhibition above about 37%;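 note: 0% = vehicle and 100% = reference compound; higher means more ethidium bromide displaced from hairpin DNA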
# GPR7 antagonist: blocks human GPR7 receptor signaling; GPR7-expressing cells, fluorescence antagonist assay; 1.1% of 290,000 active; P48145; inhibition, % at 4.4 µM; in the data active = inhibition above about 16%, passing the limit was not always enough;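 note: cells stimulated with the agonist NPW; 0% = agonist with vehicle and 100% = vehicle without agonist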
# core dimer inh: HCV core protein dimerization inhibition | TR-FRET GST/Flag-core106 dimerization, 1536-well | inhibition, % at 5 µM | 0.33% of 300,000 active;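 active = inhibition above the mean of all tested compounds plus 3 SD, set per screening campaign, cut at about 45% in these data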
#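 Test system: GST/Flag-tagged HCV core106 proteins; Medium: KF-containing HEPES buffer, pH 7.45, DTT, CHAPS, BSA; Times: compound-protein-antibody incubation 4 h at 22.5 °C; Detection: TR-FRET 671 and 617 nm emission; Benchmarks: wells lacking GST-core106 and wells with excess unlabelled core106.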
# GRK2 aptamer HTS: inhibitors of human GRK2 displacing RNA aptamer; P25098; 0.59% of 330,000 active; bead flow cytometry, FAM-aptamer displacement from GRK2; inhibition of aptamer binding, % at 10 µM;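 active = inhibition of aptamer binding above 40%, roughly 3 SD of noise, on plates passing a quality check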;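 note: median bead fluorescence of bound FAM aptamer so fluorescent compounds give negative values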
# HCV NS3 hel inh: blocks Hepatitis C virus NS3 helicase unwinding. NS3 helicase DNA unwinding, Cy5 molecular beacon fluorescence. inhibition, % at 10.9 µM. 0.56% of 290,000 active;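 active = inhibition above the mean of all tested compounds plus 3 SD, set per campaign, cut at about 35% in these data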;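 note: 0% = DMSO wells and 100% = thioflavine S control wells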
#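 System: Hepatitis C virus NS3 helicase domain fragment enzyme | Reagent: Annealed dual-labelled DNA beacon duplex, ATP-started | Compound dosing: 10.9 µM single point, 0.8% DMSO | Incubation: 1 h reaction at 25 °C, ATP-initiated | Technique: Cy5 fluorescence | Evaluation: Percent inhibition from t60/t0 fluorescence ratio | Benchmarks: Low DMSO, high thioflavine S at 110 µM | Replication: Singlicate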
# GPR7 antag conf: human GPR7 antagonism, confirmation assay. shares compounds with GPR7 antagonist. GPR7-expressing cells, calcium fluorescence antagonist mode. inhibition, % at 4.4 µM. 52% of 2,400 active; in the data active = inhibition above about 24%;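 note: stimulated with the GPR7 agonist NPW; 0% = agonist plus vehicle and 100% = vehicle alone without agonist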
# MCHR1 antag: antagonizes human MCHR1, a GPR7 antagonist counter-screen; AID 2148; MCHR1-expressing cells, fluorescence antagonist assay; shares compounds with GPR7 antagonist; 62% of 2,400 active; inhibition, % at 4.4 µM; in the data active = inhibition above about 22%;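 note: 0% = vehicle with agonist and 100% = vehicle without agonist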
# Starred values were filed as active, the others as inactive; x = not tested or not shown; ! = not active in a repeat. Compounds with a hit are over-represented: about 2.2% of the library has one in this group of screens.
SMILES,DAGLB inh,DNA FID counter,GPR7 antagonist,core dimer inh,GRK2 aptamer HTS,HCV NS3 hel inh,GPR7 antag conf,MCHR1 antag
CCOC(=O)C1(CCOc2ccccc2)CCN(Cc2cccc(OC)c2OC)CC1,-6,29,32*,-18,0,-38,24*,54*
O=C(NN=Cc1cc(Cl)ccc1[N+](=O)[O-])c1cccc2ccccc12,-7,x,x,x,x,x,x,x
CC(C)Cc1ccc(C(C)C(=O)Nc2ccccc2O)cc1 (stereo unspecified),-3,-14,69*,0,0,4,89*,94*
COCCN(C(=O)c1csnn1)C(C(=O)NC1CCCC1)c1ccccc1 (stereo unspecified),-4,-11,44*,-17,2,15,1,-6
Cc1ccc(/C=c2\sc3nc(-c4ccccc4Br)nn3c2=O)o1,1,-19,-7,32,13,33,x,x
Cc1cc(C)nc(SCC(=O)Nc2ccccc2[N+](=O)[O-])n1,-2,0,-1,3,0,1,x,x
COC(=O)C(Cc1ccccc1)NC(=O)CCc1c[nH]c2ccccc12 (stereo unspecified),-2,-15,31,-6,1,6,x,x
c1ccc(Nc2nc(-c3ccccc3)ns2)cc1,-6,-9,-8,-9,0,-6,x,x
CC(=O)Nc1ccc(S(=O)(=O)N2CCN(c3nc4ccccc4n3CC(C)C)CC2)cc1,0,-45,27*,x,0,0,-10,5
CSc1ccccc1OCc1cc(C(=O)N2CCSCC2)no1,0,-25,-1,0,1,3,x,x
O=C(C(Cc1ccccc1)n1cccc1)N1CCCCC1 (stereo unspecified),1,-6,-3,1,3,-3,x,x
O=C(c1cnccn1)N(Cc1cccs1)C1(C(=O)NC2CCCC2)CCCCC1,2,-35,26*,1,2,11,37*,21
O=C(O)c1cccc(S(=O)(=O)N2CCCC(c3nc4c(nnn4Cc4ccccc4Cl)c(=O)[nH]3)C2)c1 (stereo unspecified),2,-13,1,4,2,19,x,x
N#CCCn1cc(C=C(C#N)C#N)c(-c2ccc(Cl)cc2)n1,x,3,32*,10,3,-5,12,2
O=C(NC1CCCCC1)C(c1ccccc1F)N(C(=O)c1csnn1)C1CCCC1 (stereo unspecified),-1,-41,23*,1,0,7,17,19
Cc1cccc(CN2CCNC2=O)c1,0,-4,21*,3,1,3,-3,-6
CCOc1ccc(-n2c(-c3ccccc3)c[n+]3c2CCCCC3)cc1,4,4,29*,-10,2,4,47*,45*
COc1cc(CCC(=O)OCC(=O)Nc2ccc(F)cc2F)cc(OC)c1OC,-1,-20,-17,9,2,-1,x,x
CCC(=O)c1ccc(OCC(=O)NCCC2=CCCCC2)c(OC)c1,-1,-37,24*,-6,0,-5,4,4
O=C(Cc1n[nH]c(=O)c2ccccc12)OCC(=O)c1ccc2c(c1)OCCO2,-3,-14,28*,0,1,-6,-9,15
COc1ccc(CCN(C)C(=S)Nc2ccc(SC(F)F)cc2)cc1OC,-2,-15,39*,-6,0,1,12,11
COC(=O)c1ccccc1NC1=C/C(=N\S(=O)(=O)c2ccc(C(=O)O)cc2)c2ccccc2C1=O,19,-3,-20,23,3,-18,x,x
CC(N)=Nc1ccc([N+](=O)[O-])cc1,1,-4,-1,6,0,9,x,x
CCOc1ccc(NC(=O)CN(C)C(=O)c2ccc(=O)[nH]c2)cc1OCC,0,-11,-13,x,1,1,x,x
CCc1cccc(NC(=O)c2cccc3c2C(=O)N(CC2CCCO2)C3)c1 (stereo unspecified),-5,-23,-4,19,0,-18,x,x
SMILES,DAGLB inh,DNA FID counter,GPR7 antagonist,core dimer inh,GRK2 aptamer HTS,HCV NS3 hel inh,GPR7 antag conf,MCHR1 antag
O=C1C=CN2CCCCC2CC1 (stereo unspecified),-1,x,x,x,0,x,x,x
Cc1cc(C)cc(NC(=O)CCn2ccnc2)c1,1,-3,-13,-2,0,-3,x,x
COc1ccc2cc(C3=CCCCC3)ncc2c1,-4,x,x,x,0,x,x,x
O=C(Oc1ccc(C(=S)N2CCOCC2)cc1)c1ccccc1,0,-17,42*,-1,0,0,26*,15
COc1ccc(Cl)cc1N(CC(=O)NC1CC2CCC1C2)S(=O)(=O)c1ccccc1 (stereo unspecified),-2,-57,33*,-2,0,-3,37*,62*
Cc1ccc(CNS(=O)(=O)c2ccc(C)s2)cc1,0,-2,28*,6,0,19,12,4
Cc1cc(C)nc(NS(=O)(=O)c2ccc(NC(=O)C3(c4ccc([N+](=O)[O-])cc4)CCCC3)cc2)n1,5,-29,25,9,0,3,x,x
Cc1nn(C)c(C)c1Nc1ccc(N2C(=O)C3C4C=CC(C4)C3C2=O)cc1[N+](=O)[O-] (stereo unspecified),-4,-18,26*,1,2,10,2,5
Cc1cccc(CSCC(=O)N2CCN(S(=O)(=O)c3ccccc3C#N)CC2)c1,-2,x,x,x,x,x,x,x
O=C(c1cccs1)N1CCC(c2ccccc2)C1 (stereo unspecified),-6,-12,21*,-5,0,0,7,-5
COc1cc(C(=O)OCC(=O)Nc2nnc(-c3ccccc3)o2)cc(OC)c1OC,0,x,x,2,1,x,x,x
COc1ccc(-n2nc(C(=O)NCC(=O)NCCC3=CCCCC3)c3ccccc3c2=O)cc1OC,-3,-37,-4,6,1,-11,x,x
CNC(=O)c1ccc(Nc2nnc(-c3ccc(C(N)=O)cc3)c3ccccc23)cc1,0,-31,-3,6,0,-6,x,x
C/C(=N\NC(=O)Cc1ccc([N+](=O)[O-])cc1)c1cccnc1,0,-3,23*,x,13,-3,0,16
